From ChEMBL document CHEMBL1255261, “Lethal mutagenesis of picornaviruses with N-6-modified purine nucleoside analogues” (Antimicrob Agents Chemother, 2008) come the findings set out here.

Data set [1] in a line: Cytotoxicity against human HeLaS3 cells assessed cell viability at 0.05 after 24 hrs by Alamar blue assay. In kind it is cell-based, HeLa S3. Particulars: read-out: Activity. Summed up:
(§1)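 HeLa S3 cells were seeded at 2 × 10^3 per well in DMEM/F-12 with 2% FBS and allowed to adhere 1 h at 37°C. Nucleoside in medium (0.05–2 mM) was added with continuous exposure at 37°C. Resazurin (Alamar blue) was added 6 h before the 24 h read. Percent reduction was taken from A570 corrected by A590 and normalized to vehicle (DMSO) cells set at 100%. Triplicate wells, mean ± SD.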
(Resazurin is reduced to fluorescent resorufin, in cell work by metabolically active cells.)

In data set [2] the test system is Coxsackievirus. The experiment in a line: Antiviral activity against Coxsackievirus infected in compound pre-treated HeLaS3 cells assessed as reduction in viral titer at 0.5 mM after 6 hrs relative to control. In kind it is functional, HeLa S3. The arrangement: scale not given: the % may be the effect or the level left. In outline:
(§2)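 HeLa S3 cells pretreated with nucleoside (0.5 or 2 mM) for 1 h, then infected with CVB3 at MOI 5. Fresh medium containing the analogue was added and infection ran 6 h at 37°C. Cell-associated virus was collected by freeze-thaw and titrated on HeLa S3 monolayers. Result is percent reduction in titer versus untreated infection.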

Data set [3] in a line: Metabolic stability in human HeLaS3 cells assessed as JA28-triphosphate at 0.5 mM after 2 hrs by reverse-phase HPLC. Particulars: hela s3, 2 h, 500 µM. In kind it is ADME, cell-based. In outline: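 Suspension-adapted HeLa S3 cells at 5 × 10^6 cells/ml in S-MEM with 2% dialyzed FBS were pretreated with actinomycin D (2.5 μg/ml, 15 min, 37°C). Nucleoside was then added to 0.5 mM final with 1% DMSO, 2 h at 37°C. Cells were extracted with ice-cold 0.6 M TCA, then trioctylamine/trichlorotrifluoroethane. Aqueous layer was run on C18 reversed-phase HPLC (CH3CN gradient in KH2PO4, pH 6.0). Triphosphate was identified by retention time and UV spectrum against synthesized standard.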

Data set [4] concerns Enterovirus C. The data set can be described thus: Antiviral activity against Poliovirus infected in compound pre-treated HeLaS3 cells assessed as reduction in viral titer at 0.5 mM after 6 hrs relative to control. Format: functional, HeLa S3. The arrangement: scale not given: the % may be the effect or the level left. Summed up: (§3)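 HeLa S3 cells (DMEM/F-12, 2% dialyzed FBS, 37°C, 5% CO2) pretreated 1 h with nucleoside (0.5 or 2 mM), then infected with PV at MOI 5. Fresh medium with analogue added, infection run 6 h at 37°C. Cell-associated virus collected by freeze-thaw and titred on HeLa S3 monolayers. Result given as percent titer reduction versus untreated control.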

The subject of data set [5] is Enterovirus C. The experiment in a line: Antiviral activity against Poliovirus infected in compound pre-treated HeLaS3 cells assessed as reduction in viral titer at 2 mM after 6 hrs relative to control. In kind it is functional, HeLa S3. The arrangement: scale not given: the % may be the effect or the level left. In outline:
as §3

For data set [6], the system named is Coxsackievirus. The experiment in a line: Antiviral activity against Coxsackievirus infected in compound pre-treated HeLaS3 cells assessed as reduction in viral titer at 2 mM after 6 hrs relative to control. In kind it is functional, HeLa S3. The arrangement: scale not given: the % may be the effect or the level left. In outline:
as §2

Data set [7] can be described thus: Cytotoxicity against human HeLaS3 cells assessed cell viability at 2 mM after 24 hrs by Alamar blue assay. Format: cell-based, HeLa S3. The note with it: read-out: Activity. Summed up:
as §1

SMILES strings stand for the structures.

In the case of `OC[C@H]1O[C@@H](n2cnc3c(NO)ncnc32)[C@H](O)[C@@H]1O`, the viability at 24 h in data set [1] came out at 61%. Moreover, the Activity with Coxsackievirus [2] was found to be 97%; in the data set with Enterovirus C [4], 98%. In addition, the Stability entry in data set [3] is reported as “Stable”.
`Nc1nc2c(ncn2[C@@H]2O[C@H](CO)[C@@H](O)[C@H]2O)/c(=N\O)[nH]1`: the Activity is listed as 99.97% in the data set with Enterovirus C [5] and 99.99% in the data set on Coxsackievirus [6]. Also, the viability at 24 h, 2000 µM in data set [7] came out at 37%.
For the compound `NNc1ncnc2c1ncn2[C@@H]1O[C@H](CO)[C@@H](O)[C@H]1O`, in data set [1], the viability at 24 h is 56%. In addition, the Activity in the data set on Coxsackievirus [2] is reported as 99.9%; in the data set with Enterovirus C [4], 99.7%.
On to `CO/N=c1/[nH]cnc2c1ncn2[C@@H]1O[C@H](CO)[C@@H](O)[C@H]1O`, for which the figures for the Activity in the data set on Enterovirus C [5] and in the data set on Coxsackievirus [6] were 81% and 22%, respectively.
Turning to `CO/N=c1/[nH]c(N)nc2c1ncn2[C@@H]1O[C@H](CO)[C@@H](O)[C@H]1O`, the Activity in the data set with Enterovirus C [5] was found to be 45%; in the data set on Coxsackievirus [6] it was 0%.
With `CN(N)c1ncnc2c1ncn2[C@@H]1O[C@H](CO)[C@@H](O)[C@H]1O`, the values for the Activity in the data set on Enterovirus C [5] and in the data set on Coxsackievirus [6] were 35% and 0%, respectively.
Consider `NNc1nc(N)nc2c1ncn2[C@@H]1O[C@H](CO)[C@@H](O)[C@H]1O`, for which the Activity in the data set with Enterovirus C [5] came out at 97%; in the data set with Coxsackievirus [6], 95%. For the same compound, the viability at 24 h, 2000 µM in data set [7] was determined as 57%.
As to `CN(N)c1nc(N)nc2c1ncn2[C@@H]1O[C@H](CO)[C@@H](O)[C@H]1O`, the values for the Activity in the data set with Enterovirus C [5] and with Coxsackievirus [6] were 88% and 11%, respectively.
